Values after ≈ are worked out from the molar mass of the structure shown.
How the values were obtained:
[1] = tested on: Aspergillus fumigatus; assay: Antifungal activity against Aspergillus fumigatus ATCC 1022 after 72 hrs by microdilution technique; format: functional; conditions: ATCC 1022, 72 h
In short: (§1)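 Spores were washed off malt agar with 0.85% saline containing 0.1% Tween 80 and adjusted to about 1.0×10^5 per well. Compounds in 5% DMSO were serially diluted (0.001-1.0 mg/ml) in malt broth with inoculum. Plates were shaken at 160 rpm for 72 h at 28 °C. MIC is the lowest concentration without visible growth under a binocular microscope. Three independent experiments in duplicate.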

[2] = tested on: Aspergillus fumigatus; assay: Fungicidal activity against Aspergillus fumigatus ATCC 1022 incubated for 72 hrs followed by sub-culturing on broth malt medium and measured after 72 hrs; format: functional; conditions: ATCC 1022, 72 h
In short: (§2)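 After 72 h exposure in malt broth, 2 µL from test wells was subcultured into wells holding 100 µL broth and incubated a further 72 h at 28 °C. MFC is the lowest concentration with no visible growth, taken as 99.5% kill of the original inoculum. Three independent experiments in duplicate.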

[3] = tested on: Aspergillus versicolor; assay: Antifungal activity against Aspergillus versicolor ATCC 11730 after 72 hrs by microdilution method; format: functional; conditions: ATCC 11730, 72 h; in short: as §1
[4] = tested on: Aspergillus versicolor; assay: Fungicidal activity against Aspergillus versicolor ATCC 11730 incubated for 72 hrs followed by sub-culturing on broth malt medium and measured after 72 hrs; format: functional; conditions: ATCC 11730, 72 h; in short: as §2
[5] = tested on: Aspergillus ochraceus; assay: Antifungal activity against Aspergillus ochraceus ATCC 12066 after 72 hrs by microdilution technique; format: functional; conditions: ATCC 12066, 72 h; in short: as §1
[6] = tested on: Aspergillus ochraceus; assay: Fungicidal activity against Aspergillus ochraceus ATCC 12066 incubated for 72 hrs followed by sub-culturing on broth malt medium and measured after 72 hrs; format: functional; conditions: ATCC 12066, 72 h; in short: as §2
[7] = tested on: Aspergillus niger; assay: Antifungal activity against Aspergillus niger ATCC 6275 after 72 hrs by microdilution technique; format: functional; conditions: ATCC 6275, 72 h; in short: as §1
[8] = tested on: Aspergillus niger; assay: Fungicidal activity against Aspergillus niger ATCC 6275 incubated for 72 hrs followed by sub-culturing on broth malt medium and measured after 72 hrs; format: functional; conditions: ATCC 6275, 72 h; in short: as §2
[9] = tested on: Trichoderma viride; assay: Antifungal activity against Trichoderma viride IAM 5061 after 72 hrs by microdilution technique; format: functional; conditions: IAM 5061, 72 h; in short: as §1
[10] = tested on: Trichoderma viride; assay: Fungicidal activity against Trichoderma viride IAM 5061 incubated for 72 hrs followed by sub-culturing on broth malt medium and measured after 72 hrs; format: functional; conditions: IAM 5061, 72 h; in short: as §2
[11] = tested on: Penicillium ochrochloron; assay: Antifungal activity against Penicillium ochrochloron ATCC 9112 after 72 hrs by microdilution technique; format: functional; conditions: ATCC 9112, 72 h; in short: as §1
[12] = tested on: Penicillium ochrochloron; assay: Fungicidal activity against Penicillium ochrochloron ATCC 9112 incubated for 72 hrs followed by sub-culturing on broth malt medium and measured after 72 hrs; format: functional; conditions: ATCC 9112, 72 h; in short: as §2
[13] = Antifungal activity against Penicillium funiculosum ATCC 36839 after 72 hrs by microdilution technique; format: functional; conditions: Talaromyces pinophilus, ATCC 36839, 72 h; in short: as §1
[14] = Fungicidal activity against Penicillium funiculosum ATCC 36839 incubated for 72 hrs followed by sub-culturing on broth malt medium and measured after 72 hrs; format: functional; conditions: Talaromyces pinophilus, ATCC 36839, 72 h; in short: as §2
[15] = tested on: Penicillium cyclopium; assay: Antifungal activity against Penicillium verrucosum var. cyclopium food isolate after 72 hrs by microdilution technique; format: functional; in short: as §1
[16] = tested on: Penicillium cyclopium; assay: Fungicidal activity against Penicillium verrucosum var. cyclopium food isolate incubated for 72 hrs followed by sub-culturing on broth malt medium and measured after 72 hrs; format: functional; in short: as §2
[17] = tested on: Bacillus cereus; assay: Antibacterial activity against Bacillus cereus clinical isolate after 24 hrs by iodonitrotetrazolium chloride dye based microdilution assay; format: functional
In short: (§3)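 Fresh overnight cultures adjusted spectrophotometrically to 1×10^5 CFU/mL, giving 1.0×10^4 CFU per well in tryptic soy broth. Compounds were dissolved in 5% DMSO and tested at 0.001-1.0 mg/ml by serial dilution; 5% DMSO was the negative control. After 24 h at 37 °C, 0.2 mg/mL INT solution was added for 30 min at 37 °C and OD read at 655 nm. MIC is the lowest concentration giving significant growth inhibition versus the positive control. Duplicates, repeated three times.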

[18] = tested on: Bacillus cereus; assay: Bactericidal activity against Bacillus cereus clinical isolate incubated for 24 hrs followed by re-plating on tryptic soy broth; format: functional
In short: (§4)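 Bacteria were grown in tryptic soy broth, 1.0×10^4 CFU per well, with compounds in 5% DMSO at 0.001-1.0 mg/ml for 24 h at 37 °C. Then 10 µL was subcultured into fresh TSB. MBC is the lowest concentration showing no growth after subculture, taken as 99.5% kill of the original inoculum. Duplicates, repeated three times.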

[19] = tested on: Micrococcus flavus; assay: Antibacterial activity against Micrococcus flavus ATCC 10240 after 24 hrs by iodonitrotetrazolium chloride dye based microdilution method; format: functional; conditions: ATCC 10240, 24 h; in short: as §3
[20] = tested on: Micrococcus flavus; assay: Bactericidal activity against Micrococcus flavus ATCC 10240 incubated for 24 hrs followed by re-plating on tryptic soy broth; format: functional; conditions: ATCC 10240, 24 h; in short: as §4
[21] = tested on: Staphylococcus aureus; assay: Antibacterial activity against Staphylococcus aureus ATCC 6538 after 24 hrs by iodonitrotetrazolium chloride dye based microdilution method; format: functional; conditions: ATCC 6538, 24 h; in short: as §3
[22] = tested on: Staphylococcus aureus; assay: Bactericidal activity against Staphylococcus aureus ATCC 6538 incubated for 24 hrs followed by re-plating on tryptic soy broth; format: functional; conditions: ATCC 6538, 24 h; in short: as §4
[23] = tested on: Listeria monocytogenes; assay: Antibacterial activity against Listeria monocytogenes NCTC 7973 after 24 hrs by iodonitrotetrazolium chloride dye based microdilution method; format: functional; conditions: NCTC 7973, 24 h; in short: as §3
[24] = tested on: Listeria monocytogenes; assay: Bactericidal activity against Listeria monocytogenes NCTC 7973 incubated for 24 hrs followed by re-plating on tryptic soy broth; format: functional; conditions: NCTC 7973, 24 h; in short: as §4
[25] = tested on: Enterobacter cloacae; assay: Antibacterial activity against Enterobacter cloacae clinical isolate after 24 hrs by iodonitrotetrazolium chloride dye based microdilution method; format: functional; in short: as §3
[26] = tested on: Enterobacter cloacae; assay: Bactericidal activity against Enterobacter cloacae incubated for 24 hrs followed by re-plating on tryptic soy broth; format: functional; in short: as §4
[27] = tested on: Pseudomonas aeruginosa; assay: Antibacterial activity against Pseudomonas aeruginosa ATCC 27853 after 24 hrs by iodonitrotetrazolium chloride dye based microdilution method; format: functional; conditions: ATCC 27853, 24 h; in short: as §3
[28] = tested on: Pseudomonas aeruginosa; assay: Bactericidal activity against Pseudomonas aeruginosa ATCC 27853 incubated for 24 hrs followed by re-plating on tryptic soy broth; format: functional; conditions: ATCC 27853, 24 h; in short: as §4
[29] = tested on: Salmonella typhimurium; assay: Antibacterial activity against Salmonella typhimurium ATCC 13311 after 24 hrs by iodonitrotetrazolium chloride dye based microdilution method; format: functional, Salmonella enterica subsp. enterica serovar Typhimurium; conditions: Salmonella enterica, ATCC 13311, 24 h; in short: as §3
[30] = tested on: Salmonella typhimurium; assay: Bactericidal activity against Salmonella typhimurium ATCC 13311 incubated for 24 hrs followed by re-plating on tryptic soy broth; format: functional, Salmonella enterica subsp. enterica serovar Typhimurium; conditions: Salmonella enterica, ATCC 13311, 24 h; in short: as §4
[31] = tested on: Escherichia coli; assay: Antibacterial activity against Escherichia coli ATCC 35210 after 24 hrs by iodonitrotetrazolium chloride dye based microdilution method; format: functional; conditions: ATCC 35210, 24 h; in short: as §3
[32] = tested on: Escherichia coli; assay: Bactericidal activity against Escherichia coli ATCC 35210 incubated for 24 hrs followed by re-plating on tryptic soy broth; format: functional; conditions: ATCC 35210, 24 h; in short: as §4

MIC [17] [µM]	MIC [19] [µM]	MIC [21] [µM]	MIC [23] [µM]	MIC [25] [µM]	MIC [27] [µM]	MIC [29] [µM]	MIC [31] [µM]	Structure (SMILES)	MBC [18] [µM]	MBC [20] [µM]	MBC [22] [µM]	MBC [24] [µM]	MBC [26] [µM]	MBC [28] [µM]	MBC [30] [µM]	MBC [32] [µM]	further results
								CC(=O)N1CCN(c2ccc(OCC3COC(Cn4ccnc4)(c4ccc(Cl)cc4Cl)O3)cc2)CC1 (stereo not drawn) [KETOCONAZOLE]									MIC [1]: 38 ×10⁻² mM; MFC [2]: 95 ×10⁻² mM; MIC [3]: 285 ×10⁻² mM; MFC [4]: 380 ×10⁻² mM; MIC [5]: 38 ×10⁻² mM; MFC [6]: 95 ×10⁻² mM; MIC [7]: 38 ×10⁻² mM; MFC [8]: 95 ×10⁻² mM; MIC [9]: 475 ×10⁻² mM; MFC [10]: 570 ×10⁻² mM; MIC [11]: 38 ×10⁻² mM; MFC [12]: 95 ×10⁻² mM; MIC [13]: 380 ×10⁻² mM; MFC [14]: 380 ×10⁻² mM; MIC [15]: 38 ×10⁻² mM; MFC [16]: 57 ×10⁻² mM
43 (≈ 25 µg/mL)	86 (≈ 50 µg/mL)	172 (≈ 100 µg/mL)	258 (≈ 150 µg/mL)	270 (≈ 157 µg/mL)	172 (≈ 100 µg/mL)	43 (≈ 25 µg/mL)	270 (≈ 157 µg/mL)	CN[C@@H]1[C@H](O[C@H]2[C@H](O[C@H]3[C@H](O)[C@@H](O)[C@H](N=C(N)N)[C@@H](O)[C@@H]3N=C(N)N)O[C@@H](C)[C@]2(O)C=O)O[C@@H](CO)[C@H](O)[C@H]1O [STREPTOMYCIN]	86 (≈ 50 µg/mL)	172 (≈ 100 µg/mL)	344 (≈ 200 µg/mL)	516 (≈ 300 µg/mL)	344 (≈ 200 µg/mL)	344 (≈ 200 µg/mL)	86 (≈ 50 µg/mL)	344 (≈ 200 µg/mL)	
248 (≈ 86.7 µg/mL)	248 (≈ 86.7 µg/mL)	248 (≈ 86.7 µg/mL)	372 (≈ 130 µg/mL)	744 (≈ 260 µg/mL)	372 (≈ 130 µg/mL)	248 (≈ 86.7 µg/mL)	744 (≈ 260 µg/mL)	CC1(C)S[C@@H]2[C@H](NC(=O)[C@H](N)c3ccccc3)C(=O)N2[C@H]1C(=O)O [AMPICILLIN]	372 (≈ 130 µg/mL)	372 (≈ 130 µg/mL)	372 (≈ 130 µg/mL)	744 (≈ 260 µg/mL)	1240 (≈ 433 µg/mL)	492 (≈ 172 µg/mL)	380 (≈ 133 µg/mL)	1240 (≈ 433 µg/mL)	

Reference: ChEMBL document CHEMBL4393701, “Appendix A. dithioloquinolinethiones as new potential multitargeted antibacterial and antifungal agents: Synthesis, biological evaluation and molecular docking studies” (2019)
